From ChEMBL document CHEMBL2385062, “Metabolism of a potent neuroprotective hydrazide” (Bioorg Med Chem, 2013) come the findings set out here.

In one data set the test system is HT-22. Put plainly: Neuroprotective activity in mouse HT22 cells assessed as reduction in glutamate-induced oxidative stress incubated for 30 mins prior to glutamate-challenge measured after 20 hrs by MTT assay.
Data set [1] can be described thus: Neuroprotective activity in rat primary cortical neurons assessed as reduction in trophic factor withdrawal after 2 days by fluorescent live-dead assay. The class given is functional, cell-based. The settings on record: cerebral cortex neuron. The method in brief:
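Cortical neurons from E18 rat embryos were plated at low density (1 × 10⁶ per 35 mm dish) in serum-free DMEM/F12 with N2 supplement plus compounds. After 2 days, viability was scored with a fluorescent live-dead assay as the percentage of input cells surviving. EC50 was derived from the concentration–response curves.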

Data set [2] can be described thus: Neuroprotective activity in human MC65 cells expressing C-terminal 99 amino acids from […] assessed as reduction in intracellular amyloid beta toxicity after 4 days by MTT assay. The class given is functional, cell-based. The settings on record: MC65, 96 h. The gist of the method:
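MC65 cells from confluent cultures were plated at 4 × 10⁵ per 35 mm dish with compounds. Tetracycline was kept present (no induction) or omitted (APP-C99 induced). After 4 days, viability was read by MTT and expressed relative to plus-tetracycline controls. EC50 was calculated from concentration–response curves.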

Data set [3] in a line: Drug metabolism in mouse liver microsomes assessed as formation of 3-methoxy benzaldehyde at 5 uM by LC/MS/MS analysis. The class given is ADME, Microsome. The gist of the method: (§1)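 Parent at 5 µM was incubated with human or mouse liver microsomes, then extracted with ethyl acetate at zero time or after 5 min. Extracts were separated on a C18 reverse-phase HPLC column and analysed by LC/MS/MS in positive mode over m/z 50–1000. Metabolites were characterised from EPI-scan product ion spectra and CID pathways.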

Data set [4] in a line: Drug metabolism in mouse liver microsomes assessed as formation of 2,4-dimethylhydrazine at 5 uM by LC/MS/MS analysis. Type of data set: ADME, Microsome. The method in brief: as §1
Data set [5] concerns Liver microsomes. As to the kind of experiment: Drug metabolism in human liver microsomes assessed as formation of (E)-2,2,2-trifluoro-N-(4-(hydroxymethyl)-2-methylphenyl)-N'-(3-methoxybenzylidene)acetohydrazide at 5 uM by LC/MS/MS analysis. Type of data set: ADME, Microsome. The method in brief: as §1
Data set [6] can be described thus: Half life in human liver microsomes at 5 uM by LC/MS/MS analysis in presence of NADPH. Type of data set: ADME, Microsome. The gist of the method: (§2)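 Test compound at 5 µM was incubated at 37 °C with 0.5 mg/mL liver microsomes (human or mouse) in 5 mM phosphate buffer, pH 7.3, with or without 1 mM NADPH. Heat-inactivated microsomes (98 °C, 10 min) served as controls. At 0.1, 2, 5, 10 and 20 min, reactions were stopped with three volumes of ethyl acetate and centrifuged. Parent disappearance in the supernatant was followed by LC/MS/MS.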

Data set [7] is described as follows: Drug metabolism in mouse liver microsomes assessed as retention time at 5 uM by LC/MS/MS analysis. The class given is ADME, Microsome. The gist of the method:
as §1

Data set [8] concerns Blood. Put plainly: Drug metabolism in BALB/c mouse blood assessed as metabolite BM1 retention time at 20 mg/kg, iv administered in corn oil by LC/MS/MS analysis. Set-up: dose 20 mg/kg, route intravenous. The settings on record: in vivo. The class given is ADME, organism-based. The gist of the method: (§3)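 Mice received parent at 20 mg/kg iv, and blood was sampled 20 min later. Metabolites were identified by the same ethyl acetate extraction and LC/MS/MS workflow as for microsomes, using a polar reverse-phase column. Mass shifts were assigned to biotransformations.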

Data set [9] can be described thus: Drug metabolism in mouse liver microsomes assessed as metabolite M5 retention time at 5 uM by LC/MS/MS analysis. Type of data set: ADME, Microsome. The gist of the method:
as §1

Data set [10] is described as follows: Drug metabolism in mouse liver microsomes assessed as (E)-N'-(3,4-dihydroxybenzylidene)-N-(2,4-dimethylphenyl)-2,2,2-trifluoroacetohydrazide retention time at 5 uM by LC/MS/MS analysis. Type of data set: ADME, Microsome. The gist of the method:
as §1

Data set [11] can be described thus: Drug metabolism in mouse liver microsomes assessed as (E)-N-(2,4-dimethylphenyl)-2,2,2-trifluoro-N'-(3-hydroxybenzyli-dene)acetohydrazide retention time at 5 uM by LC/MS/MS analysis. Type of data set: ADME, Microsome. The gist of the method:
as §1

Data set [12] relates to Liver microsomes. As to the kind of experiment: Drug metabolism in human liver microsomes assessed as formation of (E)-N-(2,4-dimethylphenyl)-2,2,2-trifluoro-N'-(3-hydroxybenzyli-dene)acetohydrazide at 5 uM by LC/MS/MS analysis. The class given is ADME, Microsome. The method in brief: as §1
Data set [13] has as its system Plasma. Put plainly: Drug metabolism in mouse plasma assessed as formation of 2,4-dimethylaniline at 5 uM by LC/MS/MS analysis. Type of data set: ADME, cell-free.
Data set [14] has as its system Blood. Put plainly: Drug metabolism in BALB/c mouse blood assessed as retention time at 20 mg/kg, iv administered in corn oil by LC/MS/MS analysis. Type of data set: ADME, organism-based. Set-up: dose 20 mg/kg, route intravenous. As to conditions: in vivo; call rule not given here. The method in brief:
as §3

Data set [15] in a line: Half life in mouse liver microsomes at 5 uM by LC/MS/MS analysis in presence of NADPH. The class given is ADME, Microsome. The gist of the method: as §2
The subject of data set [16] is Blood. Put plainly: Drug metabolism in BALB/c mouse blood assessed as metabolite BM2 retention time at 20 mg/kg, iv administered in corn oil by LC/MS/MS analysis. The class given is ADME, organism-based. Set-up: dose 20 mg/kg, route intravenous. The settings on record: in vivo. The gist of the method: as §3
Data set [17] can be described thus: Half life in BALB/c mouse blood at 20 mg/kg, orally administered in corn oil by LC/MS/MS analysis. The settings on record: po.
Data set [18] in a line: Drug metabolism in mouse liver microsomes assessed as metabolite M4 retention time at 5 uM by LC/MS/MS analysis. Type of data set: ADME, Microsome. The gist of the method: as §1
A short description of data set [19]: Drug metabolism in mouse liver microsomes assessed as (E)-2,2,2-trifluoro-N-(4-(hydroxymethyl)-2-methylphenyl)-N'-(3-methoxybenzylidene)acetohydrazide retention time at 5 uM by LC/MS/MS analysis. Type of data set: ADME, Microsome. The method in brief: as §1
The nature of data set [20]: Drug metabolism in mouse liver microsomes assessed as formation of 2,4-dimethylaniline at 5 uM by LC/MS/MS analysis. The class given is ADME, Microsome. The gist of the method: as §1
The test system of data set [21] is Liver microsomes. As to the kind of experiment: Drug metabolism in human liver microsomes assessed as formation of 2,4-dimethylaniline at 5 uM by LC/MS/MS analysis. Type of data set: ADME, Microsome. The gist of the method:
as §1

The subject of data set [22] is Blood. Put plainly: Drug metabolism in BALB/c mouse blood assessed as (E)-N-(2,4-dimethylphenyl)-2,2,2-trifluoro-N'-(3-hydroxybenzyli-dene)acetohydrazide retention time at 20 mg/kg, iv administered in corn oil by LC/MS/MS analysis. The settings on record: in vivo. Set-up: dose 20 mg/kg, route intravenous. The class given is ADME, organism-based. The method in brief: as §3

For data set [23], the system named is Plasma. Put plainly: Drug metabolism in mouse plasma assessed as formation of 3-methoxy benzaldehyde at 5 uM by LC/MS/MS analysis. Type of data set: ADME, cell-free.
Data set [24] relates to Liver microsomes. As to the kind of experiment: Drug metabolism in human liver microsomes assessed as formation of 3-methoxy benzaldehyde at 5 uM by LC/MS/MS analysis. Type of data set: ADME, Microsome. The gist of the method:
as §1

For data set [25], the system named is Plasma. As to the kind of experiment: Drug metabolism in mouse plasma assessed as formation of 2,4-dimethylhydrazine at 5 uM by LC/MS/MS analysis. The class given is ADME, cell-free.
Data set [26] concerns Liver microsomes. Put plainly: Drug metabolism in human liver microsomes assessed as formation of 2,4-dimethylhydrazine at 5 uM by LC/MS/MS analysis. The class given is ADME, Microsome. The method in brief:
as §1

Data set [27] can be described thus: Half life in BALB/c mouse brain at 20 mg/kg, orally administered in corn oil by LC/MS/MS analysis. As to conditions: po.
For data set [28], the system named is Liver microsomes. Put plainly: Drug metabolism in human liver microsomes assessed as retention time at 5 uM by LC/MS/MS analysis. Type of data set: ADME, Microsome. The gist of the method:
as §1

For `Cc1ccc(N(/N=C/c2cccc(O)c2)C(=O)C(F)(F)F)c(C)c1`, the EC50 with HT-22 came to 185 nM; in [1], 12 nM; in [2], 78 nM.

As for `Cc1ccc(N(/N=C/c2ccc(O)c(O)c2)C(=O)C(F)(F)F)c(C)c1`, the EC50 was 1000 nM in the data set with HT-22, 31 nM in [1] and 34 nM in data set [2].

Take `COc1cccc(/C=N/N(C(=O)C(F)(F)F)c2ccc(CO)cc2C)c1`: the results for the EC50 (in the data set with HT-22; in data set [1]; in [2]) were 180 nM, 320 nM and 92 nM, respectively.

For `COc1cccc(/C=N/N(C(=O)C(F)(F)F)c2ccc(C)cc2C)c1` [J147], the Drug metabolism entry in [3] was “Not Active”; in [4], “Not Active”; in the data set on Liver microsomes [5], “Active”; in the data set on Liver microsomes [12], “Active”; in the data set with Plasma [13] it was “Not Active”; in data set [20], “Not Active”. Also, the Drug metabolism entry in the data set with Liver microsomes [21], with Plasma [23], in the data set on Liver microsomes [24], with Plasma [25] and in the data set on Liver microsomes [26] was “Not Active” in each case. Also, the half-life at 5 µM was 4.5 min in data set [6] and less than 4 min in data set [15]. For the same molecule, the Retention_time in data set [7] worked out at 9.49 min; in the data set on Blood [8], 5.35 min; in data set [9] it was 6.82 min; in data set [10] it was 7.6 min; in [11], 8.36 min; with Blood [14], 9.27 min. Also, the Retention_time in the data set with Blood [16] was 5.54 min; in data set [18] it was 5.96 min; in data set [19], 7.86 min; in the data set on Blood [22] it was 8.04 min; in the data set on Liver microsomes [28], 10.97 min. Besides, the EC50 was determined as 20 nM in the data set with HT-22, 33 nM in data set [1] and 11 nM in [2]. Besides, the half-life in data set [17] and in data set [27] was 2.5 h in each case.
